# Test results: ChEMBL document CHEMBL1921744, “Lipophosphonoxins: new modular molecular structures with significant antibacterial properties” (J Med Chem, 2011)
# Calls of active or inactive are those of the source. The rule behind the calls is not given here.
# Tests used:
# [1] = Cytotoxicity against human Erythroid progenitor cells assessed as cell viability after 48 hrs by CellTiter-blue assay; type: cell-based
# Procedure, shortened: (§1)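 Normal human erythroid progenitor cells, expanded from umbilical cord blood, plated at 25000 cells/well immediately before compound addition (added as a 5× predilution in culture medium). Viability by CellTiter-Blue fluorescence 48 h after addition, normalized to untreated cells set as 100%.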
# [2] = Cytotoxicity against human Erythroid progenitor cells assessed as maximum safe concentration after 48 hrs by CellTiter-blue assay; type: cell-based; conditions: read-out: Activity; procedure, shortened: as §1
# [3] = Induction of apoptosis in human Erythroid progenitor cells assessed as caspase 3/7 activation after 4 hrs by Caspase-Glo 3/7 assay
# Procedure, shortened: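 Cord-blood-derived human erythroid progenitor cells plated at 25000 cells/well and exposed to compound prediluted in medium. Caspase 3/7 activation read by Caspase-Glo 3/7 luminescence 4 h after addition, normalized to untreated control cells set as 100%.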
# Escherichia coli [4] = assay: Antibacterial activity against Escherichia coli after 24 to 48 hrs by microdilution method; type: functional
# Procedure, shortened: (§2)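 Incubation 24/48 h at 37 °C. MIC read as the lowest concentration inhibiting growth. MBC determined by transferring 10 μL from wells onto blood agar, taken as the lowest concentration with no visible growth.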
# Pseudomonas aeruginosa = assay: Antibacterial activity against Pseudomonas aeruginosa after 24 to 48 hrs by microdilution method; type: functional; procedure, shortened: as §2
# Staphylococcus aureus [5] = assay: Antibacterial activity against methicillin-resistant Staphylococcus aureus 4591 after 24 to 48 hrs by microdilution method; type: functional
# Procedure, shortened: (§3)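 Broth microdilution MIC on clinical isolates from Teaching Hospital Olomouc, stored at −80 °C. Compounds were serially diluted in brain heart infusion broth over 200–1.56 μg/mL (sometimes extended to 0.78 μg/mL), with an inoculum of 10⁵⁻⁶ CFU/ml per well. Plates were incubated at 37 °C and read at 24/48 h. MIC was taken as the lowest concentration inhibiting growth.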
# Enterococcus faecium [6] = assay: Antibacterial activity against vancomycin-resistant Enterococcus faecium VanA419/ana after 24 to 48 hrs by microdilution method; type: functional; procedure, shortened: as §3
# [7] = test system: Staphylococcus epidermidis; assay: Antibacterial activity against methicillin-resistant Staphylococcus epidermidis 8700/B after 24 to 48 hrs by microdilution method; type: functional; procedure, shortened: as §3
# Enterococcus faecalis [8] = assay: Antibacterial activity against Enterococcus faecalis CCM 4224 after 24 to 48 hrs by microdilution method; type: functional; procedure, shortened: as §2
# Staphylococcus aureus [9] = assay: Antibacterial activity against Staphylococcus aureus CCM 4223 after 24 to 48 hrs by microdilution method; type: functional; procedure, shortened: as §2
# Bacillus subtilis [10] = assay: Antibacterial activity against Bacillus subtilis after 24 to 48 hrs by microdilution method; type: functional; procedure, shortened: as §2
# Streptococcus agalactiae = assay: Antibacterial activity against Streptococcus agalactiae after 24 to 48 hrs by microdilution method; type: functional; procedure, shortened: as §2
# Enterococcus faecalis [11] = assay: Antibacterial activity against Enterococcus faecalis ATCC 29212; type: functional
# Enterococcus faecalis [12] = assay: Antibacterial activity against vancomycin-resistant Enterococcus faecalis SR7914; type: functional
# Enterococcus faecium [13] = assay: Antibacterial activity against vancomycin-resistant Enterococcus faecium SR7917; type: functional
# Staphylococcus aureus [14] = assay: Antibacterial activity against methicillin-sensitive Staphylococcus aureus ATCC 29213; type: functional; procedure, shortened: as §2
# Staphylococcus aureus [15] = assay: Antibacterial activity against methicillin-resistant Staphylococcus aureus SR3637; type: functional
# Enterococcus faecium [16] = assay: Antibacterial activity against Enterococcus faecium ATCC 19434; type: functional; procedure, shortened: as §2
# Bacillus subtilis [17] = assay: Inhibition of Bacillus subtilis RNA polymerase using [alpha-32P]-UTP at 1 mM pretreated for 5 mins measured after 15 mins by electrophoresis analysis
# Procedure, shortened: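 Reconstituted B. subtilis RNAP σA holoenzyme (6 nM) with supercoiled pLK7 template carrying the rrnB P1 promoter (4 ng/μL). Nucleotides: ATP/CTP/GTP 200 μM, UTP 10 μM plus 2 μM [α-³²P]-UTP. Compound at 1 mM; 5 min preincubation at 30 °C, started with RNAP, stopped after 15 min with formamide/EDTA.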
# Escherichia coli [18] = assay: Antibacterial activity against permeabilized Escherichia coli DH5[alpha] assessed as log reduction of colony forming unit at 10 uM; type: functional, organism-based
# Procedure, shortened: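 Competent (permeabilized) E. coli DH5α cells were mixed with 5 ng pUC18 (ampR) and serially diluted compound or buffer only. Steps: 30 min on ice, heat shock at 42 °C for 90 s, 5 min on ice, then LB without antibiotic for 1 h at 37 °C with shaking. Plated on LB agarose with ampicillin 100 μg/mL overnight at 37 °C. Colonies counted against the no-compound control.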
Compound,IC50 [1],MNTC at 48 h [2],Activity [3],MIC (Escherichia coli [4]),MIC (Pseudomonas aeruginosa),MIC (Bacillus subtilis [10]),MIC (Streptococcus agalactiae),other results
CC(C)(C)C(=O)SCCOP(=O)(CCN1C[C@@H](O)[C@H](O)C1)OC[C@H]1O[C@@H](n2ccc(=O)[nH]c2=O)[C@H](O)[C@@H]1O (stereo partly drawn),> 1000 µg/mL,> 1000 µg/mL,Non-toxic,> 200 µg/mL,> 200 µg/mL,,,
CCCCCCCCCCCCCCCCCCOP(=O)(CCN1C[C@@H](O)[C@H](O)C1)OC[C@H]1O[C@@H](n2ccc(=O)[nH]c2=O)[C@H](O)[C@@H]1O (stereo partly drawn),36 µg/mL,15.6 µg/mL,Non-toxic,> 200 µg/mL,> 200 µg/mL,6.25 µg/mL,3.13 µg/mL,MIC (Staphylococcus aureus [5]): 200 µg/mL; MIC (Enterococcus faecium [6]): 6.25 µg/mL; MIC [7]: 6.25 µg/mL; MIC (Enterococcus faecalis [8]): 6.25 µg/mL; MIC (Staphylococcus aureus [9]): 12.5 µg/mL
CCCCCCCCCCCCCCCCOP(=O)(CCN1C[C@@H](O)[C@H](O)C1)OC[C@H]1O[C@@H](n2ccc(=O)[nH]c2=O)[C@H](O)[C@@H]1O (stereo in doubt; 12i-P1) [listing 1 of 2 here],,,Toxic,,,,,
CCCCCCCCCCCCCCCCOP(=O)(CCN1C[C@@H](O)[C@H](O)C1)OC[C@H]1O[C@@H](n2ccc(=O)[nH]c2=O)[C@H](O)[C@@H]1O (stereo in doubt; 12i-P1) [listing 2 of 2 here],,,,,,,,Activity (Enterococcus faecalis [8]): Active; Activity (Staphylococcus aureus [9]): Active; Activity (Bacillus subtilis [10]): Active; Activity (Streptococcus agalactiae): Active
CN[C@H](CC(C)C)C(=O)N[C@H]1C(=O)N[C@@H](CC(N)=O)C(=O)N[C@H]2C(=O)N[C@H]3C(=O)N[C@H](C(=O)N[C@H](C(=O)O)c4cc(O)cc(O)c4-c4cc3ccc4O)[C@H](O)c3ccc(c(Cl)c3)Oc3cc2cc(c3O[C@@H]2O[C@H](CO)[C@@H](O)[C@H](O)[C@H]2O[C@H]2C[C@](C)(N)[C@H](O)[C@H](C)O2)Oc2ccc(cc2Cl)[C@H]1O [VANCOMYCIN],,,,,,,,MIC (Enterococcus faecalis [11]): 1 µg/mL; MIC (Enterococcus faecalis [12]): > 64 µg/mL; MIC (Enterococcus faecium [13]): > 64 µg/mL
CN(C)[C@@H]1C(O)=C(C(N)=O)C(=O)[C@@]2(O)C(O)=C3C(=O)c4c(O)cccc4[C@@](C)(O)[C@H]3C[C@@H]12 [TETRACYCLINE],,,,,,2 µg/mL,1 µg/mL,
CC(C)C[C@@H](NC[C@@H](NC(=O)N[C@H](C(=O)O)C(C)C)[C@@H]1CCNC(=N)N1)C(=O)NCCCN[C@H](C(=O)O)[C@H](O[C@@H]1O[C@H](CN)[C@@H](O)[C@H]1O)[C@H]1O[C@@H](n2ccc(=O)[nH]c2=O)[C@H](O)[C@@H]1O,,,,,,,,MIC (Staphylococcus aureus [14]): > 64 µg/mL; MIC (Staphylococcus aureus [15]): > 64 µg/mL; MIC (Enterococcus faecalis [11]): > 64 µg/mL; MIC (Enterococcus faecalis [12]): > 64 µg/mL; MIC (Enterococcus faecium [16]): > 64 µg/mL; MIC (Enterococcus faecium [13]): > 64 µg/mL
CCCCCCCCCCCCCCCCOCCCOP(=O)(CCN1C[C@H](O)C[C@@H](O)C1)OC[C@H]1O[C@@H](n2ccc(=O)[nH]c2=O)[C@H](O)[C@@H]1O (stereo partly drawn),53 µg/mL,31.2 µg/mL,Non-toxic,> 200 µg/mL,> 200 µg/mL,100 µg/mL,6.25 µg/mL,inhibition (Bacillus subtilis [17]): inactive; MIC (Enterococcus faecalis [8]): 200 µg/mL
CCCCCCCCCCCCCCC[C@@H](NC[C@@H](NC(=O)N[C@H](C(=O)O)C(C)C)[C@@H]1CCNC(=N)N1)C(=O)NCCCN[C@H](C(=O)O)[C@H](O[C@@H]1O[C@H](CN)[C@@H](O)[C@H]1O)[C@H]1O[C@@H](n2ccc(=O)[nH]c2=O)[C@H](O)[C@@H]1O,,,,,,,,MIC (Staphylococcus aureus [14]): 2 µg/mL; MIC (Staphylococcus aureus [15]): 4 µg/mL; MIC (Enterococcus faecalis [11]): 2 µg/mL; MIC (Enterococcus faecalis [12]): 4 µg/mL; MIC (Enterococcus faecium [16]): 0.5 µg/mL; MIC (Enterococcus faecium [13]): 0.25 µg/mL
CCCCCCCCCCCCCCCCOCCCOP(=O)(CCN1C[C@@H](O)[C@@H](O)[C@@H](O)C1)OC[C@H]1O[C@@H](n2ccc(=O)[nH]c2=O)[C@H](O)[C@@H]1O (stereo partly drawn),149 µg/mL,62.5 µg/mL,Non-toxic,> 200 µg/mL,> 200 µg/mL,,12.5 µg/mL,inhibition (Bacillus subtilis [17]): inactive
CCOP(=O)(CCN1C[C@@H](O)[C@H](O)C1)OC[C@H]1O[C@@H](n2ccc(=O)[nH]c2=O)[C@H](O)[C@@H]1O (stereo partly drawn),,,Non-toxic,> 200 µg/mL,> 200 µg/mL,,,
CCCCCCCCCCCCCCCCOCCCOP(=O)(CCN1C[C@@H](O)[C@H](O)C1)OC[C@H]1O[C@@H](n2ccc(N)nc2=O)[C@H](O)[C@@H]1O (stereo partly drawn),67 µg/mL,31.2 µg/mL,Non-toxic,> 200 µg/mL,> 200 µg/mL,3.13 µg/mL,3.13 µg/mL,MIC (Enterococcus faecium [6]): 6.25 µg/mL; MIC [7]: 6.25 µg/mL; MIC (Enterococcus faecalis [8]): 6.25 µg/mL; MIC (Staphylococcus aureus [9]): 25 µg/mL
CCCCCCCCCCCCCCCCOP(=O)(CCN1C[C@H](O)C[C@H]1CO)OC[C@H]1O[C@@H](n2ccc(=O)[nH]c2=O)[C@H](O)[C@@H]1O (stereo partly drawn),116 µg/mL,62.5 µg/mL,Non-toxic,> 200 µg/mL,> 200 µg/mL,3.13 µg/mL,3.13 µg/mL,MIC (Enterococcus faecium [6]): 6.25 µg/mL; MIC [7]: 6.25 µg/mL; MIC (Enterococcus faecalis [8]): 6.25 µg/mL; MIC (Staphylococcus aureus [9]): 100 µg/mL
CCCCCCCCCCCCCCC[C@H](NC[C@@H](NC(=O)N[C@H](C(=O)O)C(C)C)[C@@H]1CCNC(=N)N1)C(=O)NCCCN[C@H](C(=O)O)[C@H](O[C@@H]1O[C@H](CN)[C@@H](O)[C@H]1O)[C@H]1O[C@@H](n2ccc(=O)[nH]c2=O)[C@H](O)[C@@H]1O,,,,,,,,MIC (Staphylococcus aureus [14]): 2 µg/mL; MIC (Staphylococcus aureus [15]): 4 µg/mL; MIC (Enterococcus faecalis [11]): 4 µg/mL; MIC (Enterococcus faecalis [12]): 4 µg/mL; MIC (Enterococcus faecium [16]): 4 µg/mL; MIC (Enterococcus faecium [13]): 2 µg/mL
CCCCCCCCCCCCCCCCOP(=O)(CCN1C[C@@H](O)[C@H](O)C1)OC[C@H]1O[C@@H](n2ccc(=O)[nH]c2=O)[C@H](O)[C@@H]1O (mixture of isomers),,,,,,,,Activity (Escherichia coli [18]): Active
CCCCCCCCCCCCCCCCOCCCOP(=O)(CCN1C[C@H](O)[C@@H](O)C1)OC[C@H]1O[C@@H](n2ccc(=O)[nH]c2=O)[C@H](O)[C@@H]1O (stereo partly drawn),47 µg/mL,31.2 µg/mL,Non-toxic,> 200 µg/mL,> 200 µg/mL,6.25 µg/mL,6.25 µg/mL,MIC (Enterococcus faecium [6]): 6.25 µg/mL; MIC [7]: 6.25 µg/mL; inhibition (Bacillus subtilis [17]): inactive; MIC (Enterococcus faecalis [8]): 12.5 µg/mL
O=C(N[C@H](CO)[C@H](O)c1ccc([N+](=O)[O-])cc1)C(Cl)Cl [CHLORAMPHENICOL],,,,,,,2 µg/mL,
"CCCCCCCCCCCCCCCCOP(=O)(CCN1C[C@@H](O)[C@H](O)C1)OC[C@H]1O[C@@H](n2ccc(=O)[nH]c2=O)[C@H](O)[C@@H]1O (single isomer, unassigned; diastereomer 2)",,,,,,,,Activity (Enterococcus faecalis [8]): Active; Activity (Staphylococcus aureus [9]): Active; Activity (Bacillus subtilis [10]): Active; Activity (Streptococcus agalactiae): Active
